Assay results reported in BindingDB's records for doi:10.1021/jm030056e (Glaxosmithkline, 2003).

How the values were obtained:
[1] = molecular target: cGMP-specific 3',5'-cyclic phosphodiesterase (Bos taurus, UniProt Q28156); assay: Inhibitory activity against bovine PDE5 (phosphodiesterase-5).
Phosphodiesterase = Phosphodiesterase (Bos taurus, UniProt E1BN64); assay: Inhibition of bovine aorta PDE3 (phosphodiesterase 3)
Outline: (§1)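 Incubated 30 min at 30 °C under initial-velocity conditions (≤10-15% hydrolysis). Product separated on QAE Sephadex and counted by scintillation; final DMSO 2%.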

[2] = molecular target: cGMP-dependent 3',5'-cyclic phosphodiesterase (Homo sapiens, UniProt O00408); assay: Inhibition of human recombinant PDE2 (phosphodiesterase 2); outline: as §1
Chain of cGMP-dependent 3',5'-cyclic phosphodiesterase (O00408 whole entry): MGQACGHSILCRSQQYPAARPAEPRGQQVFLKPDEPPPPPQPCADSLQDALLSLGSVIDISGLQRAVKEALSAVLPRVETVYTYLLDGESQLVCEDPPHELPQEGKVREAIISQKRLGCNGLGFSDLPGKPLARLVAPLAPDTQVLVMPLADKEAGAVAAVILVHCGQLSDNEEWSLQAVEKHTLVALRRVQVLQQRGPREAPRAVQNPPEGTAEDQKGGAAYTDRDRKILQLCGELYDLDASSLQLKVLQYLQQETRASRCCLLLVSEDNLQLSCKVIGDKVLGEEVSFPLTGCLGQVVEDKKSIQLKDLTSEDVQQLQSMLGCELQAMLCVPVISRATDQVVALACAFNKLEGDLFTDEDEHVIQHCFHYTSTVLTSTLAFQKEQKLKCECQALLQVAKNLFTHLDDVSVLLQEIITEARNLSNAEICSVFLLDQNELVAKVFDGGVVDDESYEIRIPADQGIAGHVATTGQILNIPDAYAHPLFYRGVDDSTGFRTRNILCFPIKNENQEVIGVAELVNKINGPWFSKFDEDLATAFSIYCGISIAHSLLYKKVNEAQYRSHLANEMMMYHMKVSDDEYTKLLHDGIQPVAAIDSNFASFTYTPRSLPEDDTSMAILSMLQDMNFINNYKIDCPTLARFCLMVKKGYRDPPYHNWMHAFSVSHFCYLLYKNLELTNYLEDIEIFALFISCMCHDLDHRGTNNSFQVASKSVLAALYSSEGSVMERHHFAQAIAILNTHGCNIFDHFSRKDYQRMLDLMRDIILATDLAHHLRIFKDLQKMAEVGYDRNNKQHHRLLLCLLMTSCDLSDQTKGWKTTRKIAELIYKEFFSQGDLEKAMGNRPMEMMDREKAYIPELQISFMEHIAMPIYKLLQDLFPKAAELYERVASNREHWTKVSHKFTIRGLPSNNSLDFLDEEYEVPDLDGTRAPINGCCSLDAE

Chain of Phosphodiesterase (E1BN64 whole entry): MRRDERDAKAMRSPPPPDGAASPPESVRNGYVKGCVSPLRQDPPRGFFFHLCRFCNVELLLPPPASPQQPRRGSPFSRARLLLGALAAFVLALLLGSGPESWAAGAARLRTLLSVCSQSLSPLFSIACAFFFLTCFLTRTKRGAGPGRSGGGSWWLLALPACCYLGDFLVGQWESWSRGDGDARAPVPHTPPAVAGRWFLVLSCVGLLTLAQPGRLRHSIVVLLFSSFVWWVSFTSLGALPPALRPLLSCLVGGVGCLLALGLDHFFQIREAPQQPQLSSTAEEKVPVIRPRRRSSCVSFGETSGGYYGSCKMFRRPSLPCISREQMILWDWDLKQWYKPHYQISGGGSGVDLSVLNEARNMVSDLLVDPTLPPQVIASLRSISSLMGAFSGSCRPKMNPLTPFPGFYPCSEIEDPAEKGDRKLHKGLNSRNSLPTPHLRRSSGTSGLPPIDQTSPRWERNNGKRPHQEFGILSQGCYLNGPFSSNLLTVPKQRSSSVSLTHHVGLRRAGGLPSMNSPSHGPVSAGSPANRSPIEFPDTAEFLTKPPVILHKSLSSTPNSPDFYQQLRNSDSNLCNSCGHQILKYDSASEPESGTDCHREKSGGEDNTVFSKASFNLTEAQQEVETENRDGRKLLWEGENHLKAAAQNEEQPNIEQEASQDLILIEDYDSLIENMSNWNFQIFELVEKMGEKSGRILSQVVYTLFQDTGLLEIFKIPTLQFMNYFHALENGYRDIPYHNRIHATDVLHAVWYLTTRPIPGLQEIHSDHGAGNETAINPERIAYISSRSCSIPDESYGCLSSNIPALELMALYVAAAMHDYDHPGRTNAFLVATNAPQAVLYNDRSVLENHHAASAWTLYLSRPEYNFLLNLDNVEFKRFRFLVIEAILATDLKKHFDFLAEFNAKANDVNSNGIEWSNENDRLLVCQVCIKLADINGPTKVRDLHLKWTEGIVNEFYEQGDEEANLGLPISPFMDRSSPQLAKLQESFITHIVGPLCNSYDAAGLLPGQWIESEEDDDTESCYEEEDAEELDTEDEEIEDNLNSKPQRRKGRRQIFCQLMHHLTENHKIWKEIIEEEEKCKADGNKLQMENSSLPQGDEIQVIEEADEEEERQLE

Row | Compound | IC50 [1] [nM] | IC50 (Phosphodiesterase) [µM] | IC50 [2] [µM]
1 | COc1ccc([C@@H]2c3[nH]c4ccccc4c3Cc3c(O)n(Cc4ccccc4)c(=O)n32)cc1 [(3aR,10R)-2-Benzyl-10-(4-methoxy-phenyl)-3a,4,9,10-tetrahydro-2,9,10a-triaza-cyclopenta[b]fluorene-1,3-dione] |  | > 10 | > 10
2 | COc1ccc([C@H]2c3[nH]c4ccccc4c3Cc3c(O)n(CCN4CCCC4)c(=O)n32)cc1 | 100 |  | 
3 | COc1ccc([C@H]2c3[nH]c4ccccc4c3Cc3c(O)[nH]c(=O)n32)cc1 [(3aR,10S)-10-(4-Methoxy-phenyl)-3a,4,9,10-tetrahydro-2,9,10a-triaza-cyclopenta[b]fluorene-1,3-dione] | 20 |  | 
4 | COc1ccc([C@@H]2c3[nH]c4ccccc4c3Cc3c(O)n(C4CCCCC4)c(=O)n32)cc1 [(3aR,10R)-2-Cyclohexyl-10-(4-methoxy-phenyl)-3a,4,9,10-tetrahydro-2,9,10a-triaza-cyclopenta[b]fluorene-1,3-dione] | 7 |  | > 10
5 | COc1ccc([C@H]2c3[nH]c4ccccc4c3Cc3c(O)n(Cc4cccnc4)c(=O)n32)cc1 [(3aR,10S)-10-(4-Methoxy-phenyl)-2-pyridin-3-ylmethyl-3a,4,9,10-tetrahydro-2,9,10a-triaza-cyclopenta[b]fluorene-1,3-dione] | 20 |  | 

The remaining lines, values ahead:

Row | IC50 [1] [nM] | IC50 (Phosphodiesterase) [µM] | IC50 [2] [µM] | Compound
6 | 300 |  |  | CCCCn1c(O)c2n(c1=O)[C@H](c1ccncc1)c1[nH]c3ccccc3c1C2 [Cis-2-Butyl-10-pyridin-4-yl-3a,4,9,10-tetrahydro-2,9,10a-triaza-cyclopenta[b]fluorene-1,3-dione]
7 | 30 |  |  | CCCCn1c(O)c2n(c1=O)[C@H](c1ccsc1)c1[nH]c3ccccc3c1C2 [Cis-2-Butyl-10-thiophen-3-yl-3a,4,9,10-tetrahydro-2,9,10a-triaza-cyclopenta[b]fluorene-1,3-dione]
8 | 100 |  |  | CCCCn1c(O)c2n(c1=O)[C@H](c1ccoc1)c1[nH]c3ccccc3c1C2 [(3aR,10R)-2-Butyl-10-furan-3-yl-3a,4,9,10-tetrahydro-2,9,10a-triaza-cyclopenta[b]fluorene-1,3-dione]
9 |  | > 10 | > 10 | CCCCn1c(O)c2n(c1=O)[C@@H](c1ccc(OC)cc1)c1[nH]c3ccccc3c1C2 [(3aR,10S)-2-Butyl-10-(4-methoxy-phenyl)-3a,4,9,10-tetrahydro-2,9,10a-triaza-cyclopenta[b]fluorene-1,3-dione]
10 |  | > 10 | > 10 | CCCCn1c(O)c2n(c1=O)[C@H](c1ccc(OC)cc1)c1[nH]c3ccccc3c1C2 [(3aR,10R)-2-Butyl-10-(4-methoxy-phenyl)-3a,4,9,10-tetrahydro-2,9,10a-triaza-cyclopenta[b]fluorene-1,3-dione]
11 | 30 |  |  | COc1ccc([C@H]2c3[nH]c4ccccc4c3Cc3c(O)n(CCN(C)C)c(=O)n32)cc1 [(3aR,10S)-2-(2-Dimethylamino-ethyl)-10-(4-methoxy-phenyl)-3a,4,9,10-tetrahydro-2,9,10a-triaza-cyclopenta[b]fluorene-1,3-dione]
